Converted amounts (≈) assume the structure as drawn.
Columns and labels:
[1] = Partition coefficient (logP); assay type: physicochemical; settings: octanol/water
rhinovirus A2 [2] = assay: Antirhinovirus activity was assessed and the maximum testable concentration that causes no apparent effects on the cell monolayers was determined against HRV-2 virus in vitro.; assay type: functional, human rhinovirus type 2
Human rhinovirus sp. = assay: Mean of MIC's was determined for the five types of virus like HRV-2, HRV-1A,HRV-22,HRV-41 and HRV-50; assay type: functional
How it was run: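 MIC measured by plaque reduction against HRV-2 first. The value is the mean of the MICs across these five serotypes.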

rhinovirus A2 [3] = assay: Expanded antirhinoviral activity against the rhinovirus serotype 2; assay type: functional, human rhinovirus type 2; settings: Rhinovirus A
How it was run: (§1)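 Selected compounds were tested across a 15-serotype rhinovirus panel: the five secondary serotypes plus 10 more. An MIC was recorded for each serotype. MIC80, the concentration inhibiting 80% of serotypes tested, was also derived from this panel.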

rhinovirus A21 = assay: Expanded antirhinoviral activity against the rhinovirus serotype 21; assay type: functional; settings: Rhinovirus A; how it was run: as §1
rhinovirus A22 = assay: Expanded antirhinoviral activity against the rhinovirus serotype 22; assay type: functional; settings: Rhinovirus A; how it was run: as §1
rhinovirus A25 = assay: Expanded antirhinoviral activity against the rhinovirus serotype 25; assay type: functional; settings: Rhinovirus A; how it was run: as §1
rhinovirus A30 = assay: Expanded antirhinoviral activity against the rhinovirus serotype 30; assay type: functional; settings: Rhinovirus A; how it was run: as §1
rhinovirus A41 = assay: Expanded antirhinoviral activity against the rhinovirus serotype 41; assay type: functional; settings: Rhinovirus A; how it was run: as §1
rhinovirus A50 = assay: Expanded antirhinoviral activity against the rhinovirus serotype 50; assay type: functional; settings: Rhinovirus A; how it was run: as §1
rhinovirus B6 = assay: Expanded antirhinoviral activity against the rhinovirus serotype 6; assay type: functional; settings: Rhinovirus B; how it was run: as §1
rhinovirus A67 = assay: Expanded antirhinoviral activity against the rhinovirus serotype 67; assay type: functional; settings: Rhinovirus A; how it was run: as §1
rhinovirus B86 = assay: Expanded antirhinoviral activity against the rhinovirus serotype 86; assay type: functional; settings: Rhinovirus B; how it was run: as §1
rhinovirus A89 = assay: Expanded antirhinoviral activity against the rhinovirus serotype 89; assay type: functional, human rhinovirus type 89; settings: Rhinovirus A; how it was run: as §1
rhinovirus B14 = assay: Expanded antirhinoviral activity against the rhinovirus serotype 14; assay type: functional, human rhinovirus type 14; settings: Rhinovirus B; how it was run: as §1
rhinovirus A15 = assay: Expanded antirhinoviral activity against the rhinovirus serotype 15; assay type: functional; settings: Rhinovirus A; how it was run: as §1
rhinovirus A1B = assay: Expanded antirhinoviral activity against the rhinovirus serotype 1B; assay type: functional, human rhinovirus type 1b; settings: Rhinovirus A; how it was run: as §1
Human rhinovirus 1A = assay: Expanded antirhinoviral activity against the rhinovirus serotype 1A; assay type: functional; how it was run: as §1
rhinovirus A2 [4] = assay: Antiviral activity determined by ability to inhibit the HRV-2( human rhinovirus type -2) virus by plaque reduction assay in vitro; assay type: functional; settings: Rhinovirus A
How it was run: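 Plaque reduction assay against human rhinovirus type 2 (HRV-2), following an earlier reported method. The value is the MIC, the minimum inhibitory concentration.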

[5] = system: human rhinovirus (15-serotype panel); assay: Antirhinovirus activity was determined by the ability to inhibit the growth of 80% of a panel of 15 human rhinovirus serotypes

logP [1]: 3.49
MIC (Human rhinovirus sp.): 0.7 µM (≈ 0.252 µg/mL)
MIC (rhinovirus A2 [3]): 0.06 µM (≈ 0.0216 µg/mL)
MIC (rhinovirus A21): 0.06 µM (≈ 0.0216 µg/mL)
MIC (rhinovirus A22): 0.1 µM (≈ 0.0359 µg/mL)
MIC (rhinovirus A25): 1.9 µM (≈ 0.683 µg/mL)
MIC (rhinovirus A30): 0.1 µM (≈ 0.0359 µg/mL)
MIC (rhinovirus A41): 2 µM (≈ 0.719 µg/mL)
MIC (rhinovirus A50): 0.2 µM (≈ 0.0719 µg/mL)
MIC (rhinovirus B6): 1.6 µM (≈ 0.575 µg/mL)
MIC (rhinovirus A67): 0.2 µM (≈ 0.0719 µg/mL)
MIC (rhinovirus B86): 2 µM (≈ 0.719 µg/mL)
MIC (rhinovirus A89): 0.06 µM (≈ 0.0216 µg/mL)
MIC (rhinovirus B14): 1.8 µM (≈ 0.647 µg/mL)
MIC (rhinovirus A15): 0.3 µM (≈ 0.108 µg/mL)
MIC (rhinovirus A1B): 0.2 µM (≈ 0.0719 µg/mL)
MIC (Human rhinovirus 1A): 0.9 µM (≈ 0.323 µg/mL)
MIC (rhinovirus A2 [4]): 0.04 µM (≈ 0.0144 µg/mL)
MIC80 [5]: 1.8 µM (≈ 0.647 µg/mL)
SMILES: Cc1cc(CCCCCOc2ccc(C3=NCCO3)cc2[N+](=O)[O-])on1
MTL (rhinovirus A2 [2]): 3.9 µM

From ChEMBL document CHEMBL1123677, “Structure-activity studies of 5-[[4-(4,5-dihydro-2-oxazolyl) phenoxy]alkyl]-3-methylisoxazoles: inhibitors of picornavirus uncoating” (J Med Chem, 1987)
